# Measurements taken from ChEMBL document CHEMBL4513216, “Probing the Open Global Health Chemical Diversity Library for Multistage-Active Starting Points for Next-Generation Antimalarials” (ACS Infect Dis, 2020).
# Assay: Toxicity liver stage against HepG2, at 10uM
# Assay type: cell-based
# Set-up: test concentration 10 uM, cell line HepG2-A16-CD81EGFP
# Conditions: human, HepG2-A16-CD81EGFP cells; read-out: INHIBITION
# In short: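 Uninfected HepG2-A16-CD81EGFP cells, 3 × 10^3 per well, 1536-well, plated on prespotted compound at 10 μM final, parasite-free screening media added to match infected plates; puromycin 10 μM positive, DMSO 0.5% negative; run in parallel with 48 h PbLuc assay at 37 °C, 5% CO2; viability by CellTiter-Glo luminescence, normalized to controls.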
row,Structure (SMILES),cytotoxicity at 10 µM
1,COc1cccc(N2CCN(C(=O)c3noc4c3CCCCC4)CC2)c1,9.4%
2,CN1C(=N)NC(=O)/C1=C/c1ccc(-c2ccc(Br)cc2)o1,5.39%
3,CN1CCC(NC(=O)c2cc(C3CCCCC3)nc3ccccc23)CC1,-1.25%
4,CC(C)CN1CC(O)CN(S(=O)(=O)c2ccccc2)CC1=O (stereo not drawn),1.74%
5,O=C(CCC(=O)N1CCC(c2noc3cc(F)ccc23)CC1)NC1CC1,5.09%
6,CCOCc1cnc2n1CCN(C(=O)Cc1ccco1)C2C (stereo not drawn),3.53%
7,Cc1cnc(N2CCC3(CC2)CC(NC(=O)N(C)C)CO3)nc1 (stereo not drawn),6.31%
8,Cc1nnc([C@H]2CC[C@@H]3[C@@H](CCN3CC3CCOCC3)O2)o1,10.1%
9,O=C(c1ccsc1)N1C[C@H](N2CCOCC2)[C@@H]2OCCC[C@@H]21,8.28%
10,CN(C)C(=O)CN1C[C@@H]2OCCN(c3ncc(F)cn3)[C@@H]2C1,-0.756%
11,O=C(c1cc(-n2cnnn2)ccc1Cl)N1CCN(c2ccccc2)CC1,11.3%
12,COc1cccc(C2CC(=O)Nc3c2c(=O)n(C)c2ncnn32)c1 (stereo not drawn),-0.549%
13,COc1cc(C)c2c(c1C)C[C@@H](C(C)C(=O)O)CC2 (stereo partly drawn),4.98%
14,Cc1ccc2c(c1)CCC21CCN(C(=O)CO)CC1,-8.13%
15,CCc1noc(C2CCN(C(=O)CCn3nc(C)cc3C)CC2)n1,-9.52%
16,Cn1nccc1-c1cncc(C2CCCN(S(C)(=O)=O)C2)n1 (stereo not drawn),6.62%
17,Cc1cc(-c2cnc(N3CCCC3)nc2C(C)C)on1,5.14%
18,CCOCCN1CCC(c2cncc(C)n2)CC1,-2.58%
19,CCc1cccc2cc(CN)c(=O)[nH]c12,3.54%
20,Nc1nc(N)c2c(n1)OC1(CCCN(Cc3nccs3)CC1)C2 (stereo not drawn),-2.25%
21,c1ccc(Cc2cncc(C3CCCN3C3CCOCC3)n2)cc1 (stereo not drawn),1.4%
22,Cc1cccc(NC(=O)c2cnc(C3CCCNC3)cn2)n1 (stereo not drawn),3.04%

row,Structure (SMILES),cytotoxicity at 10 µM
1,CC(=O)Nc1cc(CCC2CCN(C(=O)c3ccccn3)CC2)ccn1,-0.331%
2,O=C(C1CCCC1)N1CC2(CCN(C3COC3)C2)Cc2ccccc21 (stereo not drawn),10.1%
3,O=C(Cc1c[nH]c2ncccc12)NCC(O)c1ccsc1 (stereo not drawn),5.46%
4,NC(=O)c1cnc(NC(=O)CCc2ccco2)c(Cl)c1,3.42%
5,Cn1c(CS(=O)(=O)c2ccc(Cl)cc2)cc(=O)n(C)c1=O,7.5%
6,COc1ccc(OCCN(C)CCCn2cnc3c(N)ncnc32)cc1,1.12%
7,CC(C)c1nnc2n1CCN(Cc1cc(Cl)c3c(c1)OCCO3)C2,0.549%
8,CC(C)Cc1cc(C(=O)N2CCCN(c3ncccn3)CC2)[nH]n1,4.57%
9,COCCN(CC(F)F)c1cc(C(F)(F)F)nc2ncnn12,4.11%
10,Cc1ccc(-c2nnc(NC(=O)c3ccn(C)c(=O)c3)[nH]2)s1,-1.15%
11,CCc1nc(Cn2c(=O)c3c(C(F)(F)F)cc(C)nc3n2C)no1,2.58%
12,Cc1cc(C[S+]([O-])Cc2ccccc2F)on1 (stereo not drawn),-8.37%
13,CN(C)c1ccc(C(=O)Nc2ccn(Cc3ccccn3)n2)cn1,-0.677%
14,CNC(=O)NCC(=O)N1CCCC1Cc1cccc(F)c1 (stereo not drawn),-2.59%
15,CC(NC(=O)c1cc(N2CCNC2=O)ccc1F)c1ccc(F)cc1 (stereo not drawn),5.89%
16,COc1ccc(CC(=O)N2CCC(c3nnc4n3CCC4)CC2)cc1F,-1.65%
17,COc1cc(C2(C(=O)NC3CCC4(CC3)OCCO4)CC2)ccc1C,-13.2%
18,CCN(C)CCNC(=O)Cc1nc(-c2ccco2)oc1C,-12.5%
19,CC(C(=O)NCc1ccnc(OC2CCCC2)c1)n1cncn1 (stereo not drawn),10.4%
20,CC(C)CC(=O)N1CCN(Cc2csc(-c3ncccn3)n2)CC1,8.61%
21,Cc1cccnc1NC(=O)CNC(=O)c1ccccc1Cl,-3.36%
22,CC(C)c1nnc2n1CCN(C(=O)c1ccccc1OCC1CC1)C2,10.5%

row,Structure (SMILES),cytotoxicity at 10 µM
1,CC(C)(C)C(O)CN1CCN(C(=O)COCC2CC2)CC1 (stereo not drawn),5.54%
2,Cc1ccc(CNC(=O)CNCC2CCN(CCO)CC2)s1,6.89%
3,OCCCN(CCc1cccc(F)c1)C1CC1,-8.9%
4,Cc1cc(N2CCc3cnc(C)nc3C2)n2nc(C(F)(F)F)nc2n1,0.769%
5,COc1c(NC(=O)N(C)CCOc2ccc(F)cc2)c(C)nn1C,1.4%
6,FC(F)(F)c1nnc2n1CCN(c1nc(C3CC3)ns1)C2,8.21%
7,CN(CCS(=O)(=O)c1cc(Cl)ccc1Cl)CC(N)=O,4.65%
8,Cc1nccn1-c1ncccc1CNC(=O)c1ccc(O)nc1,-7.55%
9,CC(C)C(C)(C#N)NC(=O)Cn1cc(Cl)cn1 (stereo not drawn),1.18%
10,O=C(NC1CCN(CC2CC2)C1)c1ccc(C(=O)c2cc[nH]c2)cc1 (stereo not drawn),-6.14%
11,CCN(CC)C(=O)Nc1cc2c(cc1SC)OCCO2,-7.87%
12,O=C(Nc1cccc(OCc2ccc(F)cc2)c1)C1COCCO1 (stereo not drawn),1.18%
13,COc1cccc(N2CCN(Cc3ccc4[nH]ccc4c3)CC2=O)c1,4.59%
14,CCc1nc(CN(C)C(=O)C2CC(=O)N(c3cccc(O)c3)C2)no1 (stereo not drawn),-10.2%
15,CCc1ncc2c(n1)CN(C(=O)CNC(=O)C(C)C)C2,7.28%
16,Cc1ccc2[nH]c(C(=O)N3CCC4(CC3)C(=O)NCCN4C)nc2c1,1.43%
17,O=C1CC(NS(=O)(=O)N2CCOCC2)CN1CCc1ccccc1 (stereo not drawn),14.4%
18,CC(=O)N1CCN(Cc2ccc(F)c(C(F)(F)F)c2)CC(O)C1 (stereo not drawn),-6.87%
19,Cc1ccc(-c2ccnc(N(C)CC3CCCN3C)n2)c(C)n1 (stereo not drawn),-9.66%
20,Cc1nn(C)c2nc(-c3ccccn3)nc(NC[C@@H]3CCCO3)c12,7.49%
21,CCc1ccccc1OC1CN(C(=O)c2cccs2)C1,13.7%
22,Cc1noc(C)c1CN(Cc1cccnc1)C1CN2CCC1CC2 (stereo not drawn),1.91%

row,Structure (SMILES),cytotoxicity at 10 µM
1,CC(C)c1nnc(CN2C(=O)OC[C@@H]2C(C)C)o1,14.3%
2,CCC(CC)N(Cc1ccc2c(c1)OCO2)C(=O)c1ccc(=O)n(C)c1,9.06%
3,COCC(=O)N1CC[C@]2(O)CCN(Cc3ccsc3)C[C@@H]2C1,0.196%
4,CCn1ccnc1C1CCN(C(=O)C(O)c2ccc(OC)cc2)CC1 (stereo not drawn),0.171%
5,CC(C)CS(=O)(=O)CCNc1ncccn1,-2.43%
6,CCOCCc1nc(Cc2ccccc2)n[nH]1,7.9%
7,CNC(=O)C(C)CNC(=O)c1coc(COc2cccc(F)c2F)n1 (stereo not drawn),5.21%
8,COc1cccc(OCC2CCCN(C(=O)c3cc(C)n[nH]3)C2)c1 (stereo not drawn),-3.42%
9,C[C@@H]1CN(C(=O)CCCN2CCCC2)CC[C@@]1(O)C1CCOCC1,-0.422%
10,O=S1(=O)C[C@@H]2[C@H](C1)N(Cc1ccc3ccccc3c1)CCN2CC1CC1,1.99%
11,CNC(=O)CN(C)c1nc(-c2ccc(C(N)=O)cc2)nc2c1CCNC2,3.62%
12,CCn1nc(C)c(NC(=O)CN2CC[C@H](CO)[C@@H](O)C2)c1C,0.887%
13,Cc1ccc(F)cc1NC(=O)C1CCCN1C(=O)C(C)C (stereo not drawn),-4.93%
14,Cn1ccnc1CN1CCOCC(Cc2ccccn2)C1 (stereo not drawn),7.17%
15,Cc1cncc(C2CCCN(Cc3cccn3C)C2)n1 (stereo not drawn),8.25%
16,CCc1nnc2n1CCN(Cc1cc(Cl)c3c(c1)OCCO3)C2,-8.95%
17,COc1ccc(OC)c(CNCc2ccnc(N3CCCCC3)c2)c1,0.25%
18,CCn1ccnc1CN1CCN(CC(O)c2ccco2)CC1 (stereo not drawn),-4.57%
19,O=C(Nc1ccccn1)N(CCO)Cc1ccccc1Br,-14.4%
20,Cc1c[nH]cc1C(=O)N1CCN(Cc2nc(C(C)C)no2)CC1,-4.54%
21,Cc1cnc(CN2CCCC(c3cc(C(F)(F)F)[nH]n3)C2)cn1 (stereo not drawn),-0.168%
22,Cc1nc(-c2ccco2)ccc1C(=O)N1CCCC1Cn1cccn1 (stereo not drawn),5.61%

row,Structure (SMILES),cytotoxicity at 10 µM
1,O=C(c1cccc(N2CCCC2=O)c1)N1CCCC(n2cncn2)C1 (stereo not drawn),-12%
2,Cc1cccc(-n2cc(C(=O)N3CCCC(n4ccnc4)C3)nn2)c1 (stereo not drawn),5.39%
3,CCNC(=O)[C@@H]1CCCN1C1(C(=O)NC)CCCCC1,5.09%
4,CNC(=O)N1CCC2(CC1)CNc1ccc(F)cc12,10.1%
5,Cc1cc(Oc2ccc(NC(=O)C3CC3)cc2)cc(C2CCNCC2)n1,-6.18%
6,CCC1=N[C@@]2(CC[C@@H]3CN(Cc4ccccc4F)C[C@@H]32)C(=O)N1,-1.22%
7,CC(C)N1CC[C@@H]2[C@H](COCC3CC3)CN(C)C(=O)[C@@H]2CC1,6.8%
8,Cc1noc(C)c1CN1C[C@H](OCC(=O)N(C)C)[C@H]2OCCC[C@H]21,8.34%
9,Cc1noc(C)c1C(=O)N1CC[C@]2(C[C@@H](OCc3cccnc3)CO2)C1,-79.7%
10,CCOCC1c2c(ncn2C(C)C)CCN1C(C)C (stereo not drawn),10.5%
11,CCCS(=O)(=O)N1CCO[C@H]2[C@@H](Oc3cccnc3)CC[C@@H]21,-3.15%
12,CCC(=O)Nc1ccc2c(c1)C1(CCOCC1)CN2CCF,-87.4%
13,CNC(=O)[C@H]1C[C@@H]2CN(C(=O)c3cccnc3)C[C@@H]2N1S(C)(=O)=O,-4.12%
14,c1cc2c(cc1CN1CC[C@H]3CO[C@H](CN4CCCC4)[C@H]3C1)OCO2,0.355%
15,O=C1[C@H]2CN(C3CCOC3)C[C@H]2CN1c1ccccc1 (stereo partly drawn),7.16%
16,O=C([C@H]1CCCO1)N1CCCC2(CCN(Cc3ccncc3)C2=O)C1 (stereo partly drawn),11.9%
17,CN(C)C(=O)CN1CCOCC2(C1)CN(c1ncc(F)cn1)CCO2 (stereo not drawn),-6.69%
18,Cn1cnc(S(=O)(=O)N2C[C@H]3CC[C@@H](C2)N(Cc2cscn2)C3=O)c1,-20.2%
19,CS(=O)(=O)N1C[C@H]2CC[C@@H](C1)N(Cc1ccsc1)C2,44.7%
20,O=C(CSc1ccccc1)N1C[C@@H]2CC[C@H]1CN(Cc1ccncc1)C2,-0.143%
